Laboratory results: publication PMC8159897 (Angewandte Chemie (International ed. in English), 2021)

Key:
Golgi of HeLa cells = assay: Golgi accumulation; assay type: cell-based; settings: pS1 10 μM, from 1 minute to 8 minutes of incubation
How it was run: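 HeLa cells first transfected 24 h with CellLight Golgi-RFP to mark the Golgi. They were then given the NBD-labelled thiophosphopeptide test compound at 10 μM and imaged live by confocal microscopy 1, 4 and 8 min after addition. Golgi-localised green (NBD) fluorescence was compared with the red Golgi-RFP signal, and the RFP stain was checked for bleed-through into the green channel.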

[1] = Critical micelle concentration; assay type: physicochemical; settings: self-assembly / aggregation (Figures S2, S16)
[2] = test system: alkaline phosphatase (ALP); settings: incubated with ALP (0.1 U/mL) for about 16 minutes (Figure S15)

Row | SMILES | enhancement of fluorescence intensity at the Golgi (Golgi of HeLa cells) | critical micelle concentration (CMC) [1] [µM] | conversion ratio to dephosphorylated product [2]
1 | O=C(CCNc1ccc([N+](=O)[O-])c2nonc12)N[C@H](Cc1ccccc1)C(=O)N[C@H](Cc1ccccc1)C(=O)NCCSP(=O)(O)O [pS1] | about 7 times | 6.0 | 
2 | O=C(Cc1ccc2ccccc2c1)N[C@H](Cc1ccccc1)C(=O)N[C@H](Cc1ccccc1)C(=O)NCCSP(=O)(O)O [pS2] |  | 9.5 | nearly fully converted
